Assay results as given in ChEMBL document CHEMBL2203235, “Optimization of a natural product-based class of γ-secretase modulators” (J Med Chem, 2012).
pIC50: −log10 of the molar value.

Columns and labels:
[1] = Modulation of gamma secretase in CHO-2B7 cells assessed as reduction in amyloid beta 42 level after 5 hrs by MSD ELISA; type: cell-based; conditions: Cricetulus griseus, CHO-2B7, 5 h
CHO-2B7 = test: Modulation of gamma secretase in CHO-2B7 cells assessed as reduction in amyloid beta 42 level at 4 uM after 5 hrs by MSD ELISA; type: cell-based; parameters: scale not given: the % may be the effect or the level left; conditions: Cricetulus griseus
Mus musculus [2] = test: Antialzheimer activity in CD1 mouse assessed as reduction in amyloid beta 40 level at 50 mg/kg, po QD for 5 days at 8 hrs post-last dose relative to vehicle-treated control; parameters: scale not given: the % may be the effect or the level left
CHO [3] = test: Modulation of gamma secretase in CHO cells expressing human APP assessed as increase in amyloid beta (1 to 37) level at 2 uM after 6 hrs by LC/MS/MS analysis relative to control; type: cell-based; conditions: Cricetulus griseus
In short: (§1)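 Cells were treated at 3 μM or 2 μM. Secreted Aβ peptides (Aβ37, 38, 39, 40, 42) were quantified by immunoprecipitation followed by LC/MS/MS. Changes are expressed relative to vehicle-treated cells.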

[4] = Modulation of gamma secretase in CHO-2B7 cells assessed as reduction in amyloid beta 40 level after 5 hrs by MSD ELISA; type: cell-based; conditions: Cricetulus griseus, CHO-2B7, 5 h
Mus musculus [5] = test: Antialzheimer activity in CD1 mouse assessed as reduction in amyloid beta 42 level at 10 mg/kg, po QD for 5 days at 8 hrs post-last dose relative to vehicle-treated control; parameters: scale not given: the % may be the effect or the level left
Mus musculus [6] = test: Antialzheimer activity in CD1 mouse assessed as reduction in amyloid beta 38 level at 30 mg/kg, po at 6 hrs relative to vehicle-treated control; type: functional; parameters: scale not given: the % may be the effect or the level left
In short: (§2)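 CD-1 mice received a single IP or PO dose (n = 12 per group) and were sampled at 6 h. Plasma and brain drug concentrations were measured in μM. Aβ42, Aβ40 and Aβ38 in brain homogenate are expressed as percent lowering versus vehicle. Statistical significance was assessed against vehicle.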

CHO [7] = test: Modulation of gamma secretase in CHO cells expressing human APP assessed as reduction in amyloid beta (1 to 42) level at 2 uM after 6 hrs by LC/MS/MS analysis relative to control; type: cell-based; parameters: scale not given: the % may be the effect or the level left; conditions: Cricetulus griseus; in short: as §1
Mus musculus [8] = test: Antialzheimer activity in CD1 mouse assessed as reduction in amyloid beta 40 level at 30 mg/kg, po at 6 hrs relative to vehicle-treated control; type: functional; parameters: scale not given: the % may be the effect or the level left; in short: as §2
CHO [9] = test: Modulation of gamma secretase in CHO cells expressing human APP assessed as increase in amyloid beta (1 to 39) level at 2 uM after 6 hrs by LC/MS/MS analysis relative to control; type: cell-based; conditions: Cricetulus griseus; in short: as §1
Mus musculus [10] = test: Antialzheimer activity in CD1 mouse assessed as reduction in amyloid beta 40 level at 10 mg/kg, po QD for 5 days at 8 hrs post-last dose relative to vehicle-treated control; parameters: scale not given: the % may be the effect or the level left
Mus musculus [11] = test: Antialzheimer activity in CD1 mouse assessed as reduction in amyloid beta 38 level at 100 mg/kg, po at 6 hrs relative to vehicle-treated control; type: functional; parameters: scale not given: the % may be the effect or the level left; in short: as §2
[12] = Modulation of gamma secretase in CHO-2B7 cells assessed as reduction in amyloid beta 38 level after 5 hrs by MSD ELISA; type: cell-based; conditions: Cricetulus griseus, CHO-2B7, 5 h
CHO [13] = test: Modulation of gamma secretase in CHO cells expressing human APP assessed as reduction amyloid beta (1 to 38) level at 2 uM after 6 hrs by LC/MS/MS analysis relative to control; type: cell-based; parameters: scale not given: the % may be the effect or the level left; conditions: Cricetulus griseus; in short: as §1
[14] = Inhibition of gamma secretase in CHO-2B7 cells assessed as reduction in total amyloid beta level after 5 hrs by MSD ELISA; type: cell-based; conditions: Cricetulus griseus, CHO-2B7, 5 h
Mus musculus [15] = test: Antialzheimer activity in CD1 mouse assessed as reduction in amyloid beta 42 level at 100 mg/kg, po at 6 hrs relative to vehicle-treated control; type: functional; parameters: scale not given: the % may be the effect or the level left; in short: as §2
Mus musculus [16] = test: Antialzheimer activity in CD1 mouse assessed as reduction in amyloid beta 38 level at 50 mg/kg, po QD for 5 days at 8 hrs post-last dose relative to vehicle-treated control; parameters: scale not given: the % may be the effect or the level left
SUP-T1 = test: Inhibition of notch-mediated NICD release in human SUP-T1 cells at 4 uM after 18 hrs by immunoblotting assay; type: cell-based
CHO [17] = test: Modulation of gamma secretase in CHO cells expressing human APP assessed as amyloid beta (1 to 40) level at 2 uM after 6 hrs by LC/MS/MS analysis (reference value: 10.2 ng); type: cell-based; conditions: Cricetulus griseus; in short: as §1
Mus musculus [18] = test: Antialzheimer activity in CD1 mouse assessed as reduction in amyloid beta 38 level at 10 mg/kg, po QD for 5 days at 8 hrs post-last dose relative to vehicle-treated control; parameters: scale not given: the % may be the effect or the level left
Mus musculus [19] = test: Antialzheimer activity in CD1 mouse assessed as reduction in amyloid beta 42 level at 30 mg/kg, po at 6 hrs relative to vehicle-treated control; type: functional; parameters: scale not given: the % may be the effect or the level left; in short: as §2
Mus musculus [20] = test: Antialzheimer activity in CD1 mouse assessed as reduction in amyloid beta 40 level at 100 mg/kg, po at 6 hrs relative to vehicle-treated control; type: functional; parameters: scale not given: the % may be the effect or the level left; in short: as §2
[21] = Plasma concentration in CD1 mouse at 1 mg/kg, iv at 6 hrs
CHO [22] = test: Modulation of gamma secretase in CHO cells expressing human APP assessed as amyloid beta (1 to 40) level at 3 uM after 6 hrs by LC/MS/MS analysis (reference value: 10.2 ng); type: cell-based; conditions: Cricetulus griseus; in short: as §1
[23] = Half life in CD1 mouse at 1 mg/kg, iv; conditions: in vivo
in vivo [24] = conditions: CD1, mouse, po, 30 mg/kg
[25] = Drug uptake in CD1 mouse brain at 30 mg/kg, ip at 6 hrs; type: ADME, organism-based; parameters: dose 30 mg/kg, route intraperitoneal; conditions: read-out: Drug uptake; in short: as §2
Mus musculus [26] = test: Antialzheimer activity in CD1 mouse assessed as reduction in amyloid beta 40 level at 30 mg/kg, ip at 6 hrs relative to vehicle-treated control; type: functional; parameters: scale not given: the % may be the effect or the level left; conditions: route intraperitoneal; in short: as §2
CHO [27] = test: Modulation of gamma secretase in CHO cells expressing human APP assessed as increase in amyloid beta (1 to 39) level at 3 uM after 6 hrs by LC/MS/MS analysis relative to control; type: cell-based; conditions: Cricetulus griseus; in short: as §1
CHO [28] = test: Modulation of gamma secretase in CHO cells expressing human APP assessed as amyloid beta (1 to 42) level at 3 uM after 6 hrs by LC/MS/MS analysis (reference value: 0.6 ng); type: cell-based; conditions: Cricetulus griseus; in short: as §1
[29] = Plasma concentration in CD1 mouse at 100 mg/kg, ip at 6 hrs; type: ADME, organism-based; parameters: dose 100 mg/kg, route intraperitoneal; in short: as §2
[30] = Clearance in CD1 mouse at 1 mg/kg, iv; conditions: in vivo
[31] = Drug uptake in CD1 mouse brain at 100 mg/kg, ip at 6 hrs; type: ADME, organism-based; parameters: dose 100 mg/kg, route intraperitoneal; conditions: read-out: Drug uptake; in short: as §2
[32] = Ratio of drug uptake in brain to plasma in CD1 mouse at 1 mg/kg, iv at 6 hrs; conditions: brain and plasma
in vivo [33] = conditions: CD1, mouse, po, 30 mg/kg; remark: listed apart in the source
Mus musculus [34] = test: Antialzheimer activity in CD1 mouse assessed as reduction in amyloid beta 42 level at 100 mg/kg, ip at 6 hrs relative to vehicle-treated control; type: functional; parameters: scale not given: the % may be the effect or the level left; conditions: route intraperitoneal; in short: as §2
Mus musculus [35] = test: Antialzheimer activity in CD1 mouse assessed as reduction in amyloid beta 38 level at 30 mg/kg, ip at 6 hrs relative to vehicle-treated control; type: functional; parameters: scale not given: the % may be the effect or the level left; conditions: route intraperitoneal; in short: as §2
Liver microsomes = test: Metabolic stability in human liver microsomes at 1 uM after 60 mins by LC/MS/MS analysis; conditions: 1 h
[36] = Ratio of drug uptake in brain to plasma in CD1 mouse at 30 mg/kg, po at 6 hrs; conditions: brain and plasma
CHO [37] = test: Modulation of gamma secretase in CHO cells expressing human APP assessed as increase in amyloid beta (1 to 37) level at 3 uM after 6 hrs by LC/MS/MS analysis relative to control; type: cell-based; conditions: Cricetulus griseus; in short: as §1
Mus musculus [38] = test: Antialzheimer activity in CD1 mouse assessed as reduction in amyloid beta 40 level at 100 mg/kg, ip at 6 hrs relative to vehicle-treated control; type: functional; parameters: scale not given: the % may be the effect or the level left; conditions: route intraperitoneal; in short: as §2
Mus musculus [39] = test: Antialzheimer activity in CD1 mouse assessed as reduction in amyloid beta 38 level at 100 mg/kg, ip at 6 hrs relative to vehicle-treated control; type: functional; parameters: scale not given: the % may be the effect or the level left; conditions: route intraperitoneal; in short: as §2
[40] = Drug uptake in CD1 mouse brain at 1 mg/kg, iv at 6 hrs
CHO [41] = test: Modulation of gamma secretase in CHO cells expressing human APP assessed as reduction amyloid beta (1 to 38) level at 3 uM after 6 hrs by LC/MS/MS analysis relative to control; type: cell-based; parameters: scale not given: the % may be the effect or the level left; conditions: Cricetulus griseus; in short: as §1
Mus musculus [42] = test: Antialzheimer activity in CD1 mouse assessed as reduction in amyloid beta 42 level at 30 mg/kg, ip at 6 hrs relative to vehicle-treated control; type: functional; parameters: scale not given: the % may be the effect or the level left; conditions: route intraperitoneal; in short: as §2
[43] = Plasma concentration in CD1 mouse at 30 mg/kg, ip at 6 hrs; type: ADME, organism-based; parameters: dose 30 mg/kg, route intraperitoneal; in short: as §2
[44] = Volume of distribution in CD1 mouse at 1 mg/kg, iv; conditions: in vivo

## C[C@@H]1C[C@H]([C@H](O)C(C)(C)O)O[C@H]2[C@H]1[C@@]1(C)CC[C@@]34C[C@@]35CC[C@H](O[C@H]3CN(C(=O)CC6CC6)CCO3)C(C)(C)[C@@H]5CC[C@H]4[C@]1(C)[C@H]2O
[1]
  pIC50: 7.15
CHO-2B7
  Activity: 40%

## CCO[C@@H]([C@H]1C[C@@H](C)[C@H]2[C@H](O1)[C@H](O)[C@@]1(C)[C@@H]3CC[C@H]4C(C)(C)[C@@H](O[C@H]5CN(C6CN(C)C6)CCO5)CC[C@@]45C[C@@]35CC[C@]21C)C(C)(C)O
Mus musculus [2]
  Activity: 10%
CHO [3]
  Activity: 380%
[4]
  pIC50: 5.68
Mus musculus [5]
  Activity: 9%
Mus musculus [6]
  Activity: 16%
CHO [7]
  Activity: 83%
Mus musculus [8]
  Activity: 9%
[1]
  pIC50: 7.00
CHO [9]
  Activity: 530%
Mus musculus [10]
  Activity: 7%
Mus musculus [11]
  Activity: 31%
[12]
  pIC50: 6.80
CHO [13]
  Activity: 33%
[14]
  pIC50: 4.85
Mus musculus [15]
  Activity: 26%
Mus musculus [16]
  Activity: 38%
SUP-T1
  inhibition: 0%
CHO [17]
  Activity: 11.4 ng
Mus musculus [18]
  Activity: 13%
Mus musculus [19]
  Activity: 16%
Mus musculus [20]
  Activity: 15%

## CCO[C@@H]([C@H]1C[C@@H](C)[C@H]2[C@H](O1)[C@H](O)[C@@]1(C)[C@@H]3CC[C@H]4C(C)(C)[C@@H](O[C@H]5CN(CCOC)CCO5)CC[C@@]45C[C@@]35CC[C@]21C)C(C)(C)O
[21]
  concentration at 6 h: 35 nM
CHO [22]
  Activity: 6.2 ng
[4]
  pIC50: 5.00
[23]
  half-life: 150 min
In vivo [24]
  Cmax: 3.6 µM
[25]
  concentration at 6 h: 1600 nM
Mus musculus [26]
  Activity: 8%
CHO [27]
  Activity: 310%
CHO [28]
  Activity: Below limit of detection
[29]
  concentration at 6 h: 12 µM
[1]
  pIC50: 6.57
[30]
  clearance: 4.83 mL/min/kg
[31]
  concentration at 6 h: 23 µM
[32]
  Kp at 6 h: 0.26
In vivo [33]
  bioavailability: 19%
Mus musculus [34]
  Activity: 46%
Mus musculus [35]
  Activity: 4%
Liver microsomes
  Stability: Stable
[36]
  Kp at 6 h: 0.4
CHO [37]
  Activity: 50%
Mus musculus [38]
  Activity: 30%
[12]
  pIC50: 6.42
[14]
  pIC50: 4.92
Mus musculus [39]
  Activity: 31%
[40]
  concentration at 6 h: 9 nM
SUP-T1
  inhibition: 0%
CHO [41]
  Activity: 58%
Mus musculus [42]
  Activity: 7%
[43]
  concentration at 6 h: 2200 nM
[44]
  Vd: 0.42 L/kg
